ChEMBL document CHEMBL1154765, “A series of alpha-amino acid ester prodrugs of camptothecin: in vitro hydrolysis and A549 human lung carcinoma cell cytotoxicity” (J Med Chem, 2010)

Legend:
[1] = Stability in phosphate buffer assessed as half life of camptothecin formation at 5 mg at pH 7.4 by HPLC; format: physicochemical; conditions: in vitro
How it was run: (§1)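 Prodrug (5 mg) in 2 mL 100 mM sodium phosphate buffer on shaker at 37 °C, in triplicate. Aliquots taken at set times, dried, reconstituted in methanol, and analysed by HPLC with fluorescence detection. CPT appearance fit to first-order kinetics, Ct versus C∞; half-life derived from the rate constant.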

[2] = Stability in phosphate buffer assessed as half life of prodrug hydrolysis at 5 mg at pH 7.4 by HPLC; format: physicochemical; conditions: in vitro
How it was run: (§2)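 In 100 mM sodium phosphate buffer, 5 mg prodrug per 2 mL, shaken at 37 °C, triplicate runs. Timed aliquots dried, taken up in methanol, and quantified by HPLC with fluorescence detection. Prodrug loss fit to first-order decay, Ct versus C0; half-life obtained from the rate constant.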

[3] = test system: A549; experiment: Cytotoxicity against human A549 cells after 48 hrs by MTT method; format: functional, cell-based; conditions: A549, 48 h
How it was run: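 A549 cells grown in DMEM/F-12 with 10% FBS, 37 °C, 5% CO2; seeded 10,000 cells/well, attached 24 h, then exposed in triplicate to 30 dilutions for 48 h. Washed with PBS, MTT added 5 h at 37 °C in dark, crystals dissolved in SDS/DMF:water, absorbance 570 nm (reference 690 nm). Viability relative to drug-free controls; IC50 from variable-slope sigmoidal fit.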

[4] = Stability in phosphate buffer assessed as half life of camptothecin formation at 5 mg at pH 6.6 by HPLC; format: physicochemical; conditions: in vitro; how it was run: as §1
[5] = Stability in phosphate buffer assessed as half life of camptothecin formation at 5 mg at pH 7 by HPLC; format: physicochemical; how it was run: as §1
[6] = Stability in phosphate buffer assessed as half life of prodrug hydrolysis at 5 mg at pH 7 by HPLC; format: physicochemical; how it was run: as §2
[7] = Stability in phosphate buffer assessed as half life of prodrug hydrolysis at 5 mg at pH 6.6 by HPLC; format: physicochemical; conditions: in vitro; how it was run: as §2

## CC[C@@]1(OC(=O)CN)C(=O)OCc2c1cc1n(c2=O)Cc2cc3ccccc3nc2-1
[1]
  t1/2: 10.79 h
[2]
  t1/2: 1.774 h
[3]
  IC50: 12.2 nM
[4]
  t1/2: 11.54 h
[5]
  t1/2: 11.26 h
[6]
  t1/2: 1.802 h
[7]
  t1/2: 2.564 h

## CCC[C@@H](N)C(=O)O[C@]1(CC)C(=O)OCc2c1cc1n(c2=O)Cc2cc3ccccc3nc2-1
[1]
  t1/2: 32.31 h
[2]
  t1/2: 2.926 h
[3]
  IC50: 5.2 nM
[4]
  t1/2: 38.26 h
[5]
  t1/2: 36.7 h
[6]
  t1/2: 4.119 h
[7]
  t1/2: 4.652 h

## CC[C@@H](N)C(=O)O[C@]1(CC)C(=O)OCc2c1cc1n(c2=O)Cc2cc3ccccc3nc2-1
[1]
  t1/2: 25.34 h
[2]
  t1/2: 2.934 h
[3]
  IC50: 4.1 nM
[4]
  t1/2: 28.25 h
[5]
  t1/2: 26.27 h
[6]
  t1/2: 3.197 h
[7]
  t1/2: 4.68 h

## CC[C@@]1(OC(=O)[C@@H](C)N)C(=O)OCc2c1cc1n(c2=O)Cc2cc3ccccc3nc2-1
[1]
  t1/2: 15.47 h
[2]
  t1/2: 2.496 h
[3]
  IC50: 120 nM
[4]
  t1/2: 21.31 h
[5]
  t1/2: 16.3 h
[6]
  t1/2: 2.828 h
[7]
  t1/2: 4.336 h

## CC[C@@]1(O)C(=O)OCc2c1cc1n(c2=O)Cc2cc3ccccc3nc2-1 [CAMPTOTHECIN]
[3]
  IC50: 5.38 nM
